Experimental findings from ChEMBL document CHEMBL2385052, “Identification of the fused bicyclic 4-amino-2-phenylpyrimidine derivatives as novel and potent PDE4 inhibitors” (Bioorg Med Chem Lett, 2013) are described below.

Activity calls are given as the source filed them. The calls are words filed in the database; no cut-off is given here. Where only a bound is given, the exact number is not on record here.

The nature of series [1]: Antiinflammatory activity in Balb/c mouse splenocytes assessed as LPS-induced TNF-alpha production after 18 to 24 hrs by AlphaLISA. Type of series: functional, cell-based. Particulars: Splenocyte.
Series [2] has as its target T1, 3',5'-cyclic-AMP phosphodiesterase 4B (Homo sapiens, UniProt Q07343). As to the kind of experiment: Inhibition of human recombinant PDE4B (152 to 564 amino acids) using cAMP as substrate after 30 mins by plate reader analysis.
The subject of a further series is Mus musculus. Briefly: Antiinflammatory activity in ip dosed BALB/c mouse assessed as inhibition of LPS-induced pulmonary neutrophilia administered 30 mins prior to LPS challenge measured after 4 to 5 hrs. It is filed as functional. Particulars: for ED50: read-out: ID50 (the source's name).
Series [3] can be described thus: Octanol-phosphate buffer partition coefficient, log D of the compound at pH 7.4 after 12 hrs by shake flask method. It is filed as physicochemical.
Series [4] is described as follows: Permeability of the compound at pH 7.4 after 4 hrs by PAMPA. The note with it: read-out: permeability. Type of series: ADME. The essentials:
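Passive membrane permeability was measured by PAMPA at pH 7.4. The effective permeability coefficient Pe is reported in 10^-6 cm/sec.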
A general note: In PAMPA a lipid-coated filter parts donor from acceptor wells.

Series [5] deals with T1, 3',5'-cyclic-AMP phosphodiesterase 4B. As to the kind of experiment: Inhibition of human recombinant PDE4B (152 to 564) using cAMP as substrate at 10 uM after 30 mins by plate reader analysis.

T1 sequence (Q07343 whole entry, the tested form may be a part): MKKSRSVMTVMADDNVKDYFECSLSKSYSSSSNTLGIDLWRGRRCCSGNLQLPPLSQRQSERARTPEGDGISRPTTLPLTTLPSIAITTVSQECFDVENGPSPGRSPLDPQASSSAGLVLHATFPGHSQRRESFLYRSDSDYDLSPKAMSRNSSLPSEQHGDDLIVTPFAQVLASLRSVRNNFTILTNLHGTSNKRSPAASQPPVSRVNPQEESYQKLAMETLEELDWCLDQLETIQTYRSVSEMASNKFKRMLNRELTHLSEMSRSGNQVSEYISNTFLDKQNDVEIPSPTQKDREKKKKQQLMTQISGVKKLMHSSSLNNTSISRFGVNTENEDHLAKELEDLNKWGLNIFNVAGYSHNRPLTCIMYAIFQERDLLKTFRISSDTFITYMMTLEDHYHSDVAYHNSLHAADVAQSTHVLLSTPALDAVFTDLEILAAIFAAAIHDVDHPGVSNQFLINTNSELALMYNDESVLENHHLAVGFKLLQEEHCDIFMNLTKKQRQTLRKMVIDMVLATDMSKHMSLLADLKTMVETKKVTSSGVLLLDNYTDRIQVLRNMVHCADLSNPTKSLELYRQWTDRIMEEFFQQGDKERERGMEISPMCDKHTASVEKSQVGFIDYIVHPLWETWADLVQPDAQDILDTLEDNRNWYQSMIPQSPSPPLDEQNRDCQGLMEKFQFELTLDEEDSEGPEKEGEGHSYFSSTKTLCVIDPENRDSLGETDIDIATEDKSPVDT

Turning to `O=C(Cc1ccc(Nc2nc(-c3ccccc3)nc3c2S(=O)(=O)CCC3)cc1)Nc1ccccc1`, the results for the IC50 in series [1] and in series [2] were 18 nM and 43 nM, respectively.
With `O=C(O)Cc1ccc(Nc2nc(-c3ccccc3)nc3c2CCCC3)cc1`, the IC50 in series [2] was 430 nM.
`CCCNC(=O)Cc1ccc(Nc2nc(-c3ccccc3)nc3c2S(=O)(=O)CCC3)cc1`: the IC50 came to 9.8 nM in series [1] and 7.5 nM in series [2]. In addition, the ED50 in the series with Mus musculus worked out at 18 mg/kg.
Consider `O=C(O)Cc1ccc(Nc2nc(-c3ccccc3)nc3c2SCCC3)cc1`, for which the 50% inhibitory concentration (IC50) in series [1] stood at 90 nM; in series [2], 29 nM. The logD at 12 h in series [3] turned out to be 1.4. Also, the Papp at 4 h in series [4] amounted to 15.5 ×10⁻⁶ cm/s.
Take `O=C(O)Cc1ccc(Nc2nc(-c3ccccc3)nc3c2COC3)cc1`: in series [2], the IC50 was 2200 nM.
Turning to `O=C(O)Cc1ccc(Nc2nc(-c3ccccc3)nc3c2CS(=O)(=O)CC3)cc1`, the IC50 in series [2] worked out at 7900 nM.
For `CNC(=O)Cc1ccc(Nc2nc(-c3ccccc3)nc3c2S(=O)(=O)CCC3)cc1`, the IC50 in series [1] stood at 35 nM; in series [2], 27 nM.
On to `CC(C)(C)CNC(=O)Cc1ccc(Nc2nc(-c3ccccc3)nc3c2S(=O)(=O)CCC3)cc1`, for which the IC50 came out at 0.8 nM in series [1] and 4.7 nM in series [2]. Also, in the series with Mus musculus, the result was inactive.
In the case of `O=C(O)Cc1ccc(Nc2nc(-c3ccccc3)nc3c2CCC3)cc1`, in series [2], the IC50 was 610 nM.
For `O=C(O)Cc1cccc(Nc2nc(-c3ccccc3)nc3c2CS(=O)(=O)C3)c1`, the IC50 in series [2] worked out at 2500 nM.
`CN(C)C(=O)Cc1ccc(Nc2nc(-c3ccccc3)nc3c2S(=O)(=O)CCC3)cc1`: the values for the IC50 in series [1] and in series [2] were 17 nM and 33 nM, respectively.
With `CC(C)CNC(=O)Cc1ccc(Nc2nc(-c3ccccc3)nc3c2S(=O)(=O)CCC3)cc1`, the values for the IC50 in series [1] and in series [2] were 4.7 nM and 6.6 nM, respectively.
With `O=C(O)Cc1ccc(Nc2nc(-c3ccccc3)nc3c2CCCCC3)cc1`, the inhibition in series [5] came out at 35%.
In the case of `O=C(O)Cc1ccc(Nc2nc(-c3ccccc3)nc3c2S(=O)(=O)CC3)cc1`, the figures for the concentration for half-maximal inhibition (IC50) in series [1] and in series [2] were more than 10000 nM and 280 nM, respectively.
Turning to `CCCCNC(=O)Cc1ccc(Nc2nc(-c3ccccc3)nc3c2S(=O)(=O)CCC3)cc1`, the IC50 worked out at 13 nM in series [1] and 22 nM in series [2]. The ED50 in the series on Mus musculus was 23 mg/kg.
As for `O=C(O)Cc1ccc(Nc2nc(-c3ccccc3)nc3c2CS(=O)(=O)C3)cc1`, the values for the IC50 in series [1] and in series [2] were 970 nM and 140 nM, respectively. In series [3], this compound displayed a logD at 12 h of 0.016. The Papp at 4 h in series [4] was less than 2 ×10⁻⁶ cm/s.
`O=C(O)CN1CCN(c2nc(-c3ccccc3)nc3c2CS(=O)(=O)C3)CC1`: the IC50 in series [2] came out at 5000 nM.
On the same count and under the same terms, to `O=C(O)CCc1ccc(Nc2nc(-c3ccccc3)nc3c2CS(=O)(=O)C3)cc1` belongs 800 nM.
On to `NC(=O)Cc1ccc(Nc2nc(-c3ccccc3)nc3c2S(=O)(=O)CCC3)cc1`, for which the figures for the IC50 in series [1] and in series [2] were 8.5 nM and 16 nM, respectively. For the same compound, the logD at 12 h in series [3] is 2.9. Besides, the Papp at 4 h in series [4] is more than 50 ×10⁻⁶ cm/s.
The corresponding values for `O=C(O)Cc1ccc(Nc2nc(-c3ccccc3)nc3c2CCS(=O)(=O)C3)cc1` are more than 10000 nM, 28 nM, -0.45 and less than 2 ×10⁻⁶ cm/s.
In the case of `O=C(O)CC1CCN(c2nc(-c3ccccc3)nc3c2CS(=O)(=O)C3)CC1`, in series [2], the IC50 was determined as 190 nM.
On to `O=C(Nc1c(Cl)cncc1Cl)c1ccc(OC(F)F)c(OCC2CC2)c1` [ROFLUMILAST], for which, in series [1], the IC50 worked out at 1.2 nM.
`CC(C)(C)NC(=O)Cc1ccc(Nc2nc(-c3ccccc3)nc3c2S(=O)(=O)CCC3)cc1`: the IC50 in series [1] stood at 8.5 nM; in series [2] it was 11 nM.
Regarding `O=C(O)CN1CCC(Nc2nc(-c3ccccc3)nc3c2CS(=O)(=O)C3)CC1`, in series [2], the IC50 amounted to 3000 nM.
On the same count and under the same terms, to `O=C(O)CC1CCN(c2nc(-c3ccccc3)nc3c2CSC3)CC1` belongs 150 nM.
`O=C(O)Cc1ccc(Nc2nc(-c3ccccc3)nc3c2S(=O)(=O)CCC3)cc1`: the IC50 amounted to 390 nM in series [1] and 25 nM in series [2]. In series [3], this compound yielded a logD at 12 h of 0.43. The Papp at 4 h in series [4] is 5.8 ×10⁻⁶ cm/s.
Consider `O=C(O)Cc1ccc(Nc2nc(-c3ccccc3)nc3ccccc23)cc1`, for which, in series [2], the IC50 is 480 nM.
In the case of `O=C(O)Cc1ccc(Nc2nc(-c3ccccc3)nc3sccc23)cc1`, the IC50 in series [2] turned out to be 230 nM.
`O=C(O)Cc1ccc(Nc2nc(-c3ccccc3)nc3ncccc23)cc1`: the inhibition in series [5] was found to be 14%.
Take `O=C(O)Cc1ccc(Nc2nc(-c3ccccc3)nc3c2CSC3)cc1`: the IC50 is 220 nM in series [1] and 29 nM in series [2]. In series [3], this compound gave a logD at 12 h of 1.3. Also, the Papp at 4 h in series [4] came to 13.3 ×10⁻⁶ cm/s.

Broadly, the IC50 is the concentration needed to halve the response being measured. As a reminder, the logD is lipophilicity at a set pH, counting ionised and neutral species. Read a high logD as higher lipophilicity. Broadly, the inhibition is the change of the read-out against control, counted positive when it falls.
